Screening results: PubChem BioAssay, several laboratories
Only some compounds are listed: those with a hit (about 1.6% of all), similar ones and a draw of the others.
ATG4B inh – ATG4B protease inhibitors, primary screen, biochemical, fluorescence, uHTS. Cysteine protease ATG4B (Homo sapiens), Q9Y4P1. ATG4B cleavage of LC3-PLA2, NBD-HPC fluorescence, 1 h. inhibition, % at 8.33 µM. 340,000 compounds, 0.51% hits. AID 504462, 2011; in the data active means inhibition above about 40%
HKDC1 inh – HKDC1 hexokinase inhibitors, primary screen, biochemical, fluorescence, uHTS; Q2TB90; recombinant HKDC1, G6PDH/diaphorase resazurin coupled fluorescence; inhibition, % at 20 µM; 340,000 compounds, 0.16% hits;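 active means inhibition above about 35% when tested at 20 µM, limit read from the data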;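 further: plate controls were DMSO wells with enzyme for no effect and DMSO wells lacking enzyme for full effect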
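Assay system – recombinant HKDC1 (HK5) hexokinase enzyme, produced in-house · Input – HKDC1 at 5 µg/mL · Reagent – glucose plus 1 mM ATP as hexokinase substrates · Timing – 90 min reaction incubation at room temperature, dark · Measured by – G6PDH/diaphorase-coupled fluorescence, 1 mM NADP, 100 µM resazurin, 525/613 nm · Benchmarks – DMSO-enzyme wells negative, buffer-substituted wells positive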
T cell HTS – modulators of CD8 T cell-vesicle binding, primary screen, mouse 2C CD8+ T cells, flow cytometry. AID 2052, 2009. response (vesicle binding), % at 7 µM. 330,000 compounds, 0.068% hits. 2C CD8+ T cell-vesicle binding; hits give low values;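 active means response, share of CD8 T cells binding vesicles, and their 90th percentile fluorescence all below set limits, cut at about 80% in these data, passing the limit was not always enough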;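 further: values below 100% mean blocked vesicle binding to the CD8+ T cells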
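Incubation: binding step 1.5 h, 37 °C, antibody labelling 20 min, ice; system: murine 2C transgenic CD8+ T lymphocytes; technique: cytometric PE anti-B7-1 and Alexa647 anti-CD8 signals after 1% paraformaldehyde fixation; also added: QL9-charged Drosophila Ld/ICAM-1/B7-1 vesicles; control set: naked versus QL9-loaded vesicles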
PfGluPho inh – PfG6PD enzyme inhibitors, primary screen, biochemical, fluorescence intensity, uHTS; AID 504690, 2011; PfGluPho enzyme, NADPH resazurin-diaphorase fluorescence; inhibition, % at 20 µM; 350,000 compounds, 0.78% hits;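 active means inhibition reaching at least a set limit at 20 µM in the primary screen, cut at about 59% in these data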;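 further: 0% = DMSO wells with substrate and 100% = DMSO wells lacking glucose-6-phosphate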
PKA-R1A activ – activators of PKA-R1A holoenzyme, primary screen, biochemical, fluorescence polarization, Cy5-IP20, bovine R1A, mouse PKAc. cAMP-dependent protein kinase type I-alpha regulatory subunit (Bos taurus) + …. 340,000 compounds, 0.083% hits. AID 504707, 2011. activation, % at 11.4 µM. PKA-R1A dissociation; scaled: DMSO 0%, 113 µM cGMP 100%;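 active means percent activation above the mean of all tested compounds plus 3 SD, cut at about 19% in these data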;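 further: higher means more PKAc released from R1A so a rise in polarization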
PKA-R2B activ – activators of PKA-R2B holoenzyme, primary screen, biochemical, fluorescence polarization, Cy5-IP20, human. 340,000 compounds, 0.079% hits. AID 504700, 2011. activation, % at 11.4 µM. PKA-R2B holoenzyme dissociation; R2B truncated from residue 108, S112A mutant; 0% DMSO only, 100% 113 µM cGMP;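 active means activation above a cutoff set at the mean over all compounds plus 3 SD, cut at about 18% in these data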;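 further: higher means more holoenzyme dissociation and a rise in polarization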
Target sequence (P31323 whole entry, looked up, other chains not shown, the tested form may be a part): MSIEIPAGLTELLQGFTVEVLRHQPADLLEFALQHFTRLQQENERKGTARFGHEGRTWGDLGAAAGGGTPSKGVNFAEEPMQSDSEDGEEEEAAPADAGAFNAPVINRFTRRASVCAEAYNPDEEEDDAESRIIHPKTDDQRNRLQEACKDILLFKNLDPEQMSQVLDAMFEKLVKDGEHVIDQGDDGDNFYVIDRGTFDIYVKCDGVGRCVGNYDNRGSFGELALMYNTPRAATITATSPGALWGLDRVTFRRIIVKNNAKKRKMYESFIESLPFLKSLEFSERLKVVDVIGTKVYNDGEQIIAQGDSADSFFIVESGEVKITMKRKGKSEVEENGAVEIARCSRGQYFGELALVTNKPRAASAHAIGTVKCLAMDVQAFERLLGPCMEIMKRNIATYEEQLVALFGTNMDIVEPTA
PfG6PD confirm – PfG6PD inhibitors, hit retest, confirmation, biochemical, fluorescence intensity, single concentration. shares compounds with PfGluPho inh. 2,400 compounds, 34% hits. recombinant PfGluPho, NADPH-diaphorase-resazurin fluorescence. inhibition, % at 20 µM;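 active means inhibition of at least 50% at 20 µM in any single replicate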;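 further: 0% = DMSO with substrate and 100% = DMSO lacking glucose-6-phosphate substrate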
Diaphorase 10uM – diaphorase inhibitors and chemical oxidizers, confirmation, counter-screen for P. falciparum G6PD inhibitor project, biochemical, fluorescence intensity, 10 µM NADPH. 820 compounds, 39% hits. diaphorase-coupled resazurin reduction, NADPH 10 uM. AID 504862, 2011. inhibition, % at 20 µM. shares compounds with PfGluPho inh;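 active means average inhibition reaching 50% or more with the compound at 20 µM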;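 further: resorufin red fluorescence formed as diaphorase reduces resazurin using NADPH; 0% = DMSO with enzyme and 100% = DMSO without enzyme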
Diaphorase 30uM – diaphorase inhibitors and chemical oxidizers, confirmation, counter-screen for P. falciparum G6PD inhibitor project, biochemical, fluorescence intensity, 30 µM NADPH; shares compounds with PfGluPho inh; Diaphorase/resazurin coupled assay, resorufin fluorescence; inhibition, % at 20 µM; 820 compounds, 29% hits; AID 504863, 2011;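 active means inhibition averaging 50% or more, tested at 20 µM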;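 further: 0% = DMSO with enzyme and 100% = DMSO wells lacking diaphorase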
* = called active by the depositor.

Results for CC[C@H](C)C(N)c1cn([C@@H](CC(N)=O)C(=O)N2CCNCC2)nn1 (stereo partly drawn) ?
ATG4B inh: -0.7; HKDC1 inh: -1.7; T cell HTS: 510.3; PfGluPho inh: -4.9; PKA-R1A activ: -3.0; PKA-R2B activ: 0.2

Results for S=C(NN=Cc1ccccn1)N(Cc1ccccn1)Cc1ccccn1 ?
ATG4B inh: -1.7; HKDC1 inh: -35.7; PfGluPho inh: 79.5*; PKA-R1A activ: 10.2; PKA-R2B activ: -1.2; PfG6PD confirm: 55.3*; Diaphorase 10uM: -8.6; Diaphorase 30uM: -1.2

What do the screens show for `CN(Cc1ccccc1)C(=O)CN1CCN(S(=O)(=O)c2ccc(Cl)c(Cl)c2)CC1`?
ATG4B inh: -6.6; HKDC1 inh: 0.3; T cell HTS: 244.4; PfGluPho inh: 3.3; PKA-R1A activ: -8.7; PKA-R2B activ: -2.8

What do the screens show for `NC(=O)CSc1n[nH]c(=O)n1CCc1ccccc1`?
ATG4B inh: -7.8; HKDC1 inh: -5.6; T cell HTS: 717.4; PfGluPho inh: 2.8; PKA-R1A activ: -8.2; PKA-R2B activ: 0.1

What do the screens show for `Cn1nc(C(F)(F)F)c2cc(NC(=O)OCc3ccc(F)cc3)sc21`?
ATG4B inh: -1.4; HKDC1 inh: 7.1; T cell HTS: 181.4; PfGluPho inh: 59.0*; PKA-R1A activ: -5.3; PKA-R2B activ: -6.6; PfG6PD confirm: 4.2

What do the screens show for `CCOc1cc(C(N)=O)cc(Br)c1OC`?
ATG4B inh: -4.7; HKDC1 inh: -1.7; T cell HTS: 610.5; PfGluPho inh: -17.2; PKA-R1A activ: -8.2; PKA-R2B activ: -6.6

Results for COc1ccc2c(c1)CC/C(=C\Nc1ccc3c(c1)OCO3)C2=O ?
ATG4B inh: 7.8; HKDC1 inh: 19.8; T cell HTS: 402.8; PfGluPho inh: 73.5*; PKA-R1A activ: -0.8; PKA-R2B activ: 1.9; PfG6PD confirm: 56.9*; Diaphorase 10uM: 3.0; Diaphorase 30uM: 9.6

What do the screens show for `COc1ccc(OCC(=O)Nc2ccccc2C(=O)NC2CC2)cc1`?
ATG4B inh: 2.8; HKDC1 inh: -4.5; T cell HTS: 208.5; PfGluPho inh: -1.5; PKA-R1A activ: -1.6; PKA-R2B activ: 2.6

How did CCOc1ccccc1C(=O)Nc1ccc(S(=O)(=O)Nc2nccc(C)n2)cc1 do in these assays?
ATG4B inh: -7.0; HKDC1 inh: -2.8; T cell HTS: 183.0; PfGluPho inh: 73.2*; PKA-R1A activ: -2.4; PKA-R2B activ: -1.0; PfG6PD confirm: 13.7

What do the screens show for `O=C1Nc2ccc(F)cc2C12Nc1ccccc1-c1nnc(SCc3ccccc3F)nc1O2` (stereo not drawn)?
ATG4B inh: 10.8; HKDC1 inh: 15.9; T cell HTS: 457.3; PfGluPho inh: -13.2; PKA-R1A activ: 2.8; PKA-R2B activ: 2.0
